# Rows were chosen to be rich in hits. Some 1.3% of all compounds tested hit in one or more screens of this group.
# FN deposit inh: fibronectin deposition inhibition; AH1F fibroblasts, Alexa488-fibronectin deposition fluorescence, overnight; inhibition, % at 12.6 µM; AID 743247; actives 0.086% (n = 350,000);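 active means mean inhibition across replicates of 30% or more, regardless of how many single replicates reach that level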
#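 Test system: AH1F fibroblast monolayer depositing Alexa488-labelled fibronectin into matrix. Input: 10000 cells per well. Technique: fluorescence, ex 485 nm, em 525 nm. Buffer or medium: DMEM plus 2% serum, read in PBS. Timing: 1 h cell adhesion before compound, then overnight fibronectin incubation. Compound: single dose, pinned. Read-out basis: inhibition from reduced deposited-fibronectin fluorescence.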
# PAX8 inh HTS: PAX8 transcriptional activity inhibition; RMG-I TPO-luciferase reporter, SteadyGlo, 24 h; inhibition, % at 12.6 µM; actives 1.2% (n = 360,000);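 active means mean replicate inhibition at least 60% with every replicate also reaching 60%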;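 further: luciferase light reporting Pax8 driven TPO promoter activity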
# RAD52 anneal inh: RAD52 (human) annealing inhibition | P43351 | AID 651710 | inhibition, % at 18.7 µM | actives 0.46% (n = 360,000) | recombinant RAD52 DNA annealing, FRET fluorescence;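 active means every replicate showing at least 50% inhibition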
# Target sequence (P43351 whole entry, looked up): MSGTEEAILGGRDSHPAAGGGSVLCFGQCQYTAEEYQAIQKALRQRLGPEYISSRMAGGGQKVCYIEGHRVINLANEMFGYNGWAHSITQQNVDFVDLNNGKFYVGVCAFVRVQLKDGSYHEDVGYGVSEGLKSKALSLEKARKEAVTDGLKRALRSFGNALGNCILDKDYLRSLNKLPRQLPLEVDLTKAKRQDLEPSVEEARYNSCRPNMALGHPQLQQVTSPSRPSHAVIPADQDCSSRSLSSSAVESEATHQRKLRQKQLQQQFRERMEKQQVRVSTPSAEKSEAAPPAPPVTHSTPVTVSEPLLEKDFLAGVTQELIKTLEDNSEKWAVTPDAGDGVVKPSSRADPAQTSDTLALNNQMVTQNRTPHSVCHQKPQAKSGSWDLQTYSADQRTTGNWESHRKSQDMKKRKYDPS
# RAD54 branch: blocks human RAD54 Holliday junction branch migration; FAM/BHQ fluorescence; actives 0.14% (n = 360,000); inhibition, % at 10.4 µM; Q92698;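 active means mean normalized replicate activity at least 40 and at least half of replicates scoring 40 or more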;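 further: inhibitors cause a drop in the FAM fluorescence signal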
# Hits are given with their value; - = inactive; . = no result given.
SMILES,FN deposit inh,PAX8 inh HTS,RAD52 anneal inh,RAD54 branch
O=S(=O)(c1ccc(F)cc1)N1C[C@@H]2[C@H](c3ccccc31)[C@H](CO)N2Cc1ccccc1Cl,-,-,-,-
Cc1cccc(NC(=O)CCc2ccc(N3C(N)=NC(N)=NC3(C)C)cc2)c1,.,65,-,.
N#C[C@@H]1[C@H](c2ccc(C#CC3CCCCC3)cc2)[C@H](CO)N1S(=O)(=O)c1ccccc1,-,84,-,-
CCN1CCN(c2cc(C)c3cc(NC(=O)c4ccc(C)c(C)c4)ccc3n2)CC1,-,-,-,-
CC[C@H](C)[C@@H](C(=O)NCCCCCCCCCCC(=O)N1CCN(C(=O)OC(C)(C)C)CC1)n1cc(CCCCCNC(=O)OC(C)(C)C)nn1,-,63,-,-
CCCNS(=O)(=O)c1ccc(CCC(=O)NCc2ccco2)cc1,-,-,.,-
COc1ccc(NC(=O)Nc2ccc3c(c2)C(=O)N([C@@H](C)CO)C[C@H](C)[C@H](CN(C)Cc2ccccc2)OCCCC[C@@H](C)O3)cc1,-,-,60.3,-
CN1C(=O)c2cc(NC(=O)Nc3cccc(Cl)c3)ccc2OC[C@@H]2O[C@@H](CC(=O)NCCc3ccncc3)CC[C@H]21,-,74,-,-
COc1ccc(S(=O)(=O)Nc2ccc3c(c2)C(=O)N([C@H](C)CO)C[C@@H](C)[C@H](CN(C)C(=O)Nc2ccc(C(F)(F)F)cc2)OCCCC[C@@H](C)O3)cc1,-,62,-,-
COc1ccc(-c2cnc3c(c2)C(=O)N([C@H](C)CO)C[C@H](C)[C@H](CN(C)C(=O)Nc2ccc4c(c2)OCO4)O3)cc1,-,.,-,-
Cc1ccc(S(=O)(=O)N(C)C[C@@H]2Oc3cc(C4=CCCC4)ccc3S(=O)(=O)N([C@@H](C)CO)C[C@H]2C)cc1,.,71,-,-
Cc1nnc(N/N=C/c2cc(C)n(-c3ccc(F)cc3)c2C)n1N,-,120,-,.
CC(OC(=O)CN1C(=O)C2C3C=CC(C4CC34)C2C1=O)C(=O)c1ccccc1 (centres undefined),-,-,-,-
N#C[C@H]1[C@@H](c2ccc(C#CCC3CCCC3)cc2)[C@@H](CO)N1C(=O)c1ccccn1,-,74,-,-
COc1ccccc1S(=O)(=O)N(C)C[C@@H]1OCc2ccccc2-c2c(n(C)c3ccccc23)C(=O)N([C@@H](C)CO)C[C@H]1C,-,69,-,-
COc1cccc(N2CCN(c3ncnc4c3cnn4-c3ccc(C)cc3C)CC2)c1,-,101.7,-,-
COc1cccc(-c2nc(CN3CCN(C(=O)c4ccco4)CC3)c(C)o2)c1OC,-,-,-,-
COc1ccc(C#Cc2ccc([C@@H]3[C@H]4CN(C(=O)Nc5cccc(F)c5)CCCCN4[C@H]3CO)cc2)cc1,.,-,-,-
C[C@H](CO)N1C[C@H](C)[C@H](CN(C)S(=O)(=O)c2ccc(F)cc2)OCc2ccccc2-c2c(n(C)c3ccccc23)C1=O,-,.,-,-
COC(=O)c1ccccc1NC(=S)N(Cc1ccc2c(c1)OCO2)Cc1cc2cccc(C)c2[nH]c1=O,-,-,.,.
O=c1c2ccccc2sn1-c1nccs1,38,-,-,.
CCOC(=O)Oc1c(OC)cc(C(=O)O[C@@H]2C[C@@H]3CN4CCc5c([nH]c6cc(OC)ccc56)[C@H]4C[C@@H]3[C@H](C(=O)OC)[C@H]2OC)cc1OC,-,75,-,-
CCCC(=O)N1CCC2(CC1)CN(Cc1ccccc1F)[C@@H](CO)c1c2c2ccc(OC)cc2n1C,.,-,-,.
COc1ccc(CNc2nc3c(c(=O)n(Cc4ccc(F)cc4)c(=O)n3C)n2C)cc1,-,71.0,-,-
CCN1CCS/C1=C\C=C\C1=[N+](CC)CCS1,-,76,-,-
SMILES,FN deposit inh,PAX8 inh HTS,RAD52 anneal inh,RAD54 branch
C/C(=N\NC(=O)c1n[nH]c2c1CCC2)c1cccs1,-,102,-,-
C[C@@H]1CCCCO[C@@H](CN(C)Cc2ccccc2)[C@H](C)CN([C@H](C)CO)C(=O)c2cc(NC(=O)Nc3ccc(C(F)(F)F)cc3)ccc2O1,-,112,-,-
CCOC(=O)c1sc2nc(N3CCOCC3)c3c(c2c1N)CC(C)(C)N(C)C3,-,-,.,-
O=C(C[C@@H]1CC[C@H]2[C@@H](COC[C@@H](O)CN2S(=O)(=O)c2ccccc2)O1)NCc1ccc(-c2ccccc2)cc1,-,-,59,-
Cc1cc(C)cc(OCC(=O)N(C)CC(=O)Nc2ccc(N3CCOCC3)cc2)c1,-,75,-,-
C/C(=N\NC(=O)c1cc2ccccc2cc1O)c1ccccn1,-,-,-,-
O=C(CCc1ccc(S(=O)(=O)NCc2ccccc2)cc1)NCc1ccco1,-,157,-,-
COc1ccc(CN(C)C[C@@H]2Oc3ccc(NC(=O)Nc4ccc(OC)cc4)cc3C(=O)N([C@@H](C)CO)C[C@H]2C)cc1,.,-,-,62.1
C[C@H](CO)N1C[C@H](C)[C@H](CN(C)C(=O)C2CCCCC2)OCCCC[C@H](C)Oc2ccc(NC(=O)Nc3ccc(F)cc3)cc2C1=O,.,74.4,-,-
Cc1nc(NC2=NCN(CCCN3CCOCC3)CN2)nc2c(C)cccc12,.,.,.,81
C[C@H]1CN([C@@H](C)CO)C(=O)c2cc(-c3cccc(F)c3)cnc2O[C@H]1CN(C)S(=O)(=O)c1cccc(F)c1,-,.,-,-
C[C@H](CO)N1C[C@H](C)[C@@H](CN(C)Cc2ccc(C(=O)O)cc2)OCCCC[C@H](C)Oc2ccc(NC(=O)c3ccncc3)cc2C1=O,.,-,96,-
Cc1ccc(S(=O)(=O)CCSC(=N)N)cc1,-,69,-,-
Cc1ccc2[nH]c(CCN(C)C)c(CC#N)c2c1,.,.,.,-
Cc1ccc(S(=O)(=O)Nc2ccc3c(c2)CC(=O)N([C@@H](C)CO)C[C@H](C)[C@@H](CN(C)Cc2ccc(Oc4ccccc4)cc2)O3)cc1,.,80,-,-
CCC(=O)Nc1ccc2c(c1)C(=O)N(C)C[C@H](OC)[C@@H](C)CN(CCC(F)(F)F)[C@H](C)CO2,-,-,-,-
O=C(CC1SC(=Nc2ccc(OC(F)F)cc2)N(CCN2CCOCC2)C1=O)Nc1ccccc1 (centres undefined),-,64,-,-
Cc1ccc2nc(-c3ccncc3)c(Nc3ccccc3)n2c1,-,65,-,-
COC(=O)CCC(=O)Nc1cc(Cl)cc(Cl)c1,-,70,-,.
COc1ccc([C@H]2CC(=O)C[C@@H](CCn3ccnn3)O2)cc1,-,-,-,.
CCN1CCN(C(=O)CCCn2c(C)c3cnn(-c4ccccc4)c(=O)c3c2C)CC1,-,-,-,-
COc1cccc(C#Cc2ccc([C@@H]3[C@H](CO)N4C(=O)CN(C(=O)c5ccccc5)C[C@@H]34)cc2)c1,.,69,-,.
COc1ccc(-c2csc(CCn3nc(C)cc3C)n2)cc1OC,37.2,-,-,-
CC(=O)c1ccc(NC(=O)CNCc2cccs2)cc1,-,-,-,-
O=C(COC(=O)c1cccnc1)NC1CCCc2ccccc21 (centres undefined),.,-,-,.
CC(C(=O)N1CCC(C(N)=O)CC1)N(c1ccc(Oc2ccccc2)cc1)S(C)(=O)=O (centres undefined),-,.,.,-
CC(C)Oc1ccccc1C1CC(=O)Nc2cc3c(cc21)OCO3 (centres undefined),.,68.3,.,-
CCN1CCN(Cc2ccc(NC(=O)c3ccc(C)c(NC(=O)c4cccc(-c5cn[nH]c(=O)c5)c4)c3)cc2C(F)(F)F)CC1,.,.,.,-
CCCNC(=O)N1CC2(C1)CN(C(=O)COC)[C@H](CO)c1[nH]c3cc(OC)ccc3c12,.,61,-,.
O=C(c1ccoc1)N1CCN(c2cc(-c3ccccc3)nc3cc(-c4ccccc4)nn23)CC1,-,-,-,-

# Screening results from PubChem.
